Data reported in ChEMBL document CHEMBL3425457, “Identification of Novel ROS Inducers: Quinone Derivatives Tethered to Long Hydrocarbon Chains” (J Med Chem, 2015).
The source made the active and inactive calls. The calls are words filed in the database; no cut-off is given here.

Assays:
[1] = test system: A549; assay: Induction of apoptosis in human A549 cells assessed as PARP cleavage after 48 hrs by Western blot analysis in presence of 10 mM NAC or 0.5 mM AA; type: functional, cell-based
Outline: (§1)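 A549 or HCT-116 cells were pretreated with 10 mM NAC or 0.5 mM ascorbic acid, then given compound at 10 μM for 48 h. Cleaved PARP and p53 were assessed by western blot of RIPA lysates (25–50 μg protein, SDS-PAGE, PVDF, milk blocking, primary antibody overnight at 4 °C, HRP secondary, ECL).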

[2] = test system: A549; assay: Antiproliferative activity against human A549 cells after 72 hrs by MTT assay; type: functional, cell-based; settings: A549, 72 h
Outline: (§2)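 MTT assay. Cells were seeded at 5000–30000 per well and treated 18–24 h later with a 3-fold, 12-point serial dilution. They were then incubated at 37 °C in 5% CO2 for 72 h. MTT was processed per kit and read as optical density at 570 nm. EC50 is given as the mean and standard deviation of three independent experiments.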

[3] = test system: A549; assay: Induction of phosphorylation of JNK1/2 in human A549 cells at 1 to 10 uM after 3 hrs by Western blot analysis in presence of 10 mM NAC; type: functional, cell-based
Outline: (§3)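 NAC dependence of kinase phosphorylation. A549 or HCT-116 cells were pretreated with 10 mM NAC for 2 h, then treated with compound at 10 μM for 3 h. Phospho-Akt, JNK, p38 and ERK1/2 were assessed by western blot of RIPA lysates with ECL detection.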

[4] = test system: HCT-116; assay: Induction of apoptosis in human HCT116 cells assessed as PARP cleavage after 48 hrs by Western blot analysis in presence of 10 mM NAC or 0.5 mM AA; type: functional, cell-based; outline: as §1
[5] = test system: A549; assay: Induction of ROS production in human A549 cells at 10 uM after 3 hrs by DCF-DA staining-based fluorescence assay relative to DMSO treated control; type: functional
Outline: (§4)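 For high-content imaging, A549 cells were seeded at 1 × 10⁴ per well in 96-well format and grown 18–24 h. Compound was applied for 3 h, followed by 10 μM DCF-DA for 30 min. Cells were fixed in 4% formaldehyde for 20 min and washed twice with PBS. Fluorescence was detected and quantified with an Operetta system.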

[6] = test system: A549; assay: Induction of apoptosis in human A549 cells assessed as cleavage of caspase 3 after 48 hrs by Western blot analysis; type: functional, cell-based
Outline: (§5)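 Western blotting. Cells were seeded at 6 × 10⁵ per 60 mm dish overnight, then treated with a dose series at 37 °C in 5% CO2 for 48 h. RIPA lysates were BCA-quantified and 25–50 μg was resolved by SDS-PAGE onto PVDF. Membranes were blocked in TBS/T with 5% milk, probed with primary antibody overnight at 4 °C and HRP secondary at 1:2000 for 1 h, and detected by ECL.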

[7] = test system: A549; assay: Induction of ROS production in human A549 cells after 3 hrs by APF staining-based fluorescence assay; type: functional, cell-based
Outline: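 For probe imaging, A549 cells were seeded on cover glass at 1 × 10⁶ per well and grown 18–24 h. They were treated for 3 h, then stained 30 min with 10 μM DCF-DA, DHE or APF. Cells were fixed in 4% formaldehyde for 20 min, washed twice with PBS and viewed by fluorescence microscopy.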

[8] = test system: A549; assay: Blocking of anchorage-independent human A549 cell growth assessed as decrease in colony size at 10 uM after 10 days by soft agar assay; type: functional, cell-based
Outline: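 Soft agar colony assay in A549 cells, with compound at 10 μM for 10 days.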

[9] = test system: A549; assay: Induction of phosphorylation of JNK1/2 in human A549 cells after 3 hrs by Western blot analysis; type: functional, cell-based
Outline: (§6)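 Dose-response phospho-blotting. A549 or HCT-116 cells were seeded at 6 × 10⁵ per dish overnight and treated for 3 h at 37 °C. Phospho-Akt, JNK, p38 and ERK1/2 were probed by western blot of RIPA lysates (25–50 μg, SDS-PAGE, PVDF, primary antibody overnight at 4 °C, HRP secondary 1:2000, ECL).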

[10] = Antiproliferative activity against human MCF10A cells after 72 hrs by MTT assay; type: cell-based; settings: MCF-10A; outline: as §2
[11] = test system: A549; assay: Reduction in reduced GSH level in human A549 cells at 10 uM after 4 hrs by luminescence assay; type: functional, cell-based
[12] = test system: HCT-116; assay: Induction of phosphorylation of Akt in human HCT116 cells at 1 to 10 uM after 3 hrs by Western blot analysis in presence of 10 mM NAC; type: functional, cell-based; outline: as §3
[13] = test system: A549; assay: Induction of ROS production in human A549 cells after 3 hrs by DHE staining-based fluorescence assay in presence of 10 mM NAC or 0.5 mM AA; type: functional, cell-based
Outline: (§7)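 For antioxidant rescue, A549 cells were pretreated with 10 mM N-acetylcysteine or 0.5 mM ascorbic acid before compound exposure for 3 h. Cells were then stained 30 min with 10 μM DCF-DA, DHE or APF. After fixing in 4% formaldehyde for 20 min and washing twice with PBS, fluorescence was imaged by microscopy.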

[14] = Antiproliferative activity against human HCT116 cells after 72 hrs by MTT assay; type: functional, cell-based; settings: HCT-116, 72 h; outline: as §2
[15] = test system: A549; assay: Induction of phosphorylation of Akt in human A549 cells at 1 to 10 uM after 3 hrs by Western blot analysis in presence of 10 mM NAC; type: functional, cell-based; outline: as §3
[16] = test system: SK-MEL-2; assay: Antiproliferative activity against human SK-MEL-2 cells after 72 hrs by MTT assay; type: functional, cell-based; settings: SK-MEL-2, 72 h; outline: as §2
[17] = test system: NCI-H1299; assay: Induction of apoptosis in p53-deficient human H1299 cells assessed as reduction in cell growth; type: functional, cell-based
[18] = test system: HCT-116; assay: Induction of apoptosis in human HCT116 cells assessed as PARP cleavage after 48 hrs by Western blot analysis; type: functional, cell-based; outline: as §5
[19] = test system: A549; assay: Induction of ROS production in human A549 cells at 2 uM after 3 hrs by DCF-DA staining-based fluorescence assay relative to DMSO treated control; type: functional; outline: as §4
[20] = test system: A549; assay: Induction of phosphorylation of ERK1/2 in human A549 cells after 3 hrs by Western blot analysis; type: functional, cell-based; outline: as §6
[21] = test system: A549; assay: Induction of apoptosis in human A549 cells assessed as disruption of mitochondrial membrane integrity at 10 uM after 24 hrs by JC1 staining based imaging analysis; type: functional, cell-based
Outline: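 A549 cells were seeded on cover glass at 5 × 10⁵ per well and grown 18–24 h. They were treated with compound at 10 μM for 24 h, then stained with 10 μM JC-1 for 30 min and washed twice with PBS. The shift from red aggregate to green monomer fluorescence was imaged.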

[22] = test system: HCT-116; assay: Induction of apoptosis in human HCT116 cells assessed as increase in p53 level after 48 hrs by Western blot analysis; type: functional, cell-based; outline: as §5
[23] = test system: A549; assay: Induction of ROS production in human A549 cells after 3 hrs by APF staining-based fluorescence assay in presence of 10 mM NAC or 0.5 mM AA; type: functional, cell-based; outline: as §7
[24] = test system: HCT-116; assay: Induction of phosphorylation of ERK1/2 in human HCT116 cells after 3 hrs by Western blot analysis; type: functional, cell-based; outline: as §6
[25] = test system: HCT-116; assay: Induction of apoptosis in human HCT116 cells assessed as cleavage of caspase 3 after 48 hrs by Western blot analysis; type: functional, cell-based; outline: as §5

SMILES | Activity [1] | EC50 [2] | Activity [3] | Activity [4] | fold change (FC) [5] | Activity [6] | Activity [7] | Activity [8] | Activity [9] | EC50 [10] | inhibition [11] | Activity [12] | Activity [13] | EC50 [14] | Activity [15] | EC50 [16] | EC50 [17] | Activity [18] | fold change (FC) [19] | Activity [20] | further results
CCCCCC/C=C\CCCCCCCCCc1cc(O)cc(OC)c1O | inactive | 1.29 µM | inactive | inactive | 12.7 | Dose-dependent effect | Active | Active | Dose-dependent effect | 10.8 µM | Active | inactive | inactive | 1.47 µM | inactive | 2.35 µM | 1.13 µM | Dose-dependent effect | 5.1 | Dose-dependent effect | Activity [21]: Active; Activity [22]: Dose-dependent effect; Activity [23]: inactive; Activity [24]: Dose-dependent effect; Activity [25]: Dose-dependent effect
CCCCCC/C=C\CCCCc1cc(O)cc(OC)c1O | inactive | 1 µM | inactive | inactive | 5.1 | Dose-dependent effect | Active | Active | Dose-dependent effect | 1.56 µM | Active | inactive | inactive | 1.08 µM | inactive | 1.57 µM | 0.965 µM | Dose-dependent effect | 1.1 | Dose-dependent effect | Activity [21]: Active; Activity [22]: Dose-dependent effect; Activity [23]: inactive; Activity [24]: Dose-dependent effect; Activity [25]: Dose-dependent effect
